This note sets out measurements from ChEMBL document CHEMBL1130046, “Modulation of melphalan resistance in glioma cells with a peripheral benzodiazepine receptor ligand-melphalan conjugate” (J Med Chem, 1997).

The subject of assay [1] is Daoy. The assay is described as follows: Glutathione S-Transferase (GST) Activity against DAOY cell line in Human Medulloblastoma Cells. It is filed as functional.
The test system of assay [2] is D341 cell line. The assay is described as follows: The compound was tested for cytotoxicity against D341 (human) Glioma cell lines. Type of assay: functional, cell-based.
In assay [3] the target is T1, Translocator protein (Rattus norvegicus, UniProt P16257). The assay is described as follows: Binding affinity for PBR (peripheral benzodiazepine receptor) in rat RG-2 glioma cells. Type of assay: cell-based, RG2. The method, boiled down:
(§1)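 Competitive displacement of [3H]Ro 5-4864 (1 nM final, 86.9 Ci/mmol) on rat whole-brain homogenate (~200 µg protein, 50 mM Tris-HCl pH 7.4) or C6/RG-2 cell homogenate (4 µg protein, 50 mM Tris-citrate pH 7.4). Incubation 60 min at 0-4 °C, duplicate tubes. Nonspecific binding with 10 µM PK-11195. Bound ligand collected by glass-fibre filtration, counted by scintillation, fitted by nonlinear regression.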

The subject of another assay is RG2. The assay is described as follows: The compound was tested for cytotoxicity against RG-2 (Rat) Glioma cell lines. It is filed as functional, cell-based. The procedure, abridged:
(§2)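 Adherent cells seeded in their usual medium and allowed to attach overnight at 37 °C. Drugs added fresh, melphalan in saline and others in ethanol (≤1% of well volume), then 48 h at 37 °C. SRB read-out: TCA fixation, SRB staining, dye taken up in 10 mM Tris, absorbance 560 nm. Growth expressed as % of control and IC50 calculated; two or three experiments. C6-MR selected by weekly 24 h melphalan steps starting at 10 µM. DAOY MR kept under 70-78 µM melphalan for 24 h every third passage.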

In assay [4] the test system is D283 Med. In words: Glutathione S-Transferase (GST) Activity against D283 cell line in Human Medulloblastoma Cells. Type of assay: functional.
Assay [5] has as its system Daoy. In words: Glutathione S-Transferase (GST) Activity against DAOY MR cell line in Human Medulloblastoma Cells. It is filed as functional.
In assay [6] the target is T1, Translocator protein. The assay is described as follows: Binding affinity for PBR (peripheral benzodiazepine receptor) in rat C6 glioma cells. It is filed as cell-based. The procedure, abridged: as §1
Assay [7] deals with D283 Med. The assay is described as follows: Glutathione (GSH) Concentrations D 283 cell line in Human Medulloblastoma Cells. Type of assay: functional.
In assay [8] the test system is D283 Med. In words: Glutathione S-Transferase (GST) Activity against D 283 MR cell line in Human Medulloblastoma Cells. It is filed as functional.
Assay [9] relates to D341 cell line. The assay is described as follows: Glutathione S-Transferase (GST) Activity against D341 MR cell line in Human Medulloblastoma Cells. It is filed as functional.
Assay [10] deals with T1, Translocator protein. In words: The compound was tested for binding affinity against PBR(peripheral benzodiazepine receptor) in normal rat brain homogenate. It is filed as tissue-based. The procedure, abridged:
as §1

In assay [11] the test system is Daoy. In words: Glutathione (GSH) Concentrations DAOY MR cell line in Human Medulloblastoma Cells. It is filed as functional.
Assay [12] deals with D341 cell line. In words: Glutathione (GSH) Concentrations D341 cell line in Human Medulloblastoma Cells. Type of assay: functional.
Assay [13] deals with D341 cell line. The assay is described as follows: The compound was tested for cytotoxicity against D341 MR (human) Glioma cell lines. Type of assay: functional, cell-based.
The subject of assay [14] is Daoy. In words: The compound was tested for cytotoxicity against DAOY(human) […] cell lines. It is filed as functional, cell-based. The procedure, abridged: as §2
Assay [15] deals with C6. The assay is described as follows: The compound was tested for cytotoxicity against C6 (Rat) Glioma cell lines. Type of assay: functional, cell-based. The method, boiled down:
as §2

Assay [16] deals with D283 Med. In words: The compound was tested for cytotoxicity against D283 MR (human) Glioma cell lines. Type of assay: functional, cell-based.
Assay [17] relates to Daoy. In words: Glutathione (GSH) Concentrations DAOY cell line in Human Medulloblastoma Cells. It is filed as functional.
Assay [18] has as its system D283 Med. In words: The compound was tested for cytotoxicity against D283 (human) Glioma cell lines. It is filed as functional, cell-based.
Assay [19] concerns Daoy. The assay is described as follows: The compound was tested for cytotoxicity against DAOY MR (human) Glioma cell lines. Type of assay: functional, cell-based. The method, boiled down:
as §2

Assay [20] deals with D341 cell line. The assay is described as follows: Glutathione (GSH) Concentrations D341 MR cell line in Human Medulloblastoma Cells. Type of assay: functional.
Assay [21] has as its system D283 Med. The assay is described as follows: Glutathione (GSH) Concentrations D 283 MR cell line in Human Medulloblastoma Cells. It is filed as functional.
For assay [22], the system named is D341 cell line. In words: Glutathione S-Transferase (GST) Activity against D 341cell line in Human Medulloblastoma Cells. It is filed as functional.
The subject of the next assay is SF-188. In words: The compound was tested for cytotoxicity against SF-188 (human) Glioma cell lines. It is filed as functional, cell-based. The procedure, abridged: as §2
In assay [23] the test system is C6. In words: The compound was tested for cytotoxicity against C6-MR (Rat) Glioma cell lines. It is filed as functional, cell-based. The method, boiled down:
as §2

The subject of a further assay is SF-126. In words: The compound was tested for cytotoxicity against SF-126 (human) Glioma cell lines. It is filed as functional, cell-based. The procedure, abridged:
as §2

Assay [24] relates to Daoy. In words: The compound was tested for cytotoxicity against DAOY (human) Glioma cell lines. It is filed as functional, cell-based. The method, boiled down: as §2
Assay [25] addresses Translocator protein (Rattus norvegicus) (UniProt P16257). The assay is described as follows: Benzodiazepine receptor density in normal rat brain homogenate. It is filed as tissue-based. The method, boiled down: as §1
Assay [26] shares this target. The assay is described as follows: Benzodiazepine receptor density in rat C6 glioma cells. It is filed as cell-based. The method, boiled down: as §1
The target is the same in assay [27]. The assay is described as follows: Benzodiazepine receptor density in rat RG-2 glioma cells. It is filed as cell-based. The following applies: RG2. The method, boiled down: as §1

Translocator protein (Rattus norvegicus), sequence (P16257 whole entry, looked up): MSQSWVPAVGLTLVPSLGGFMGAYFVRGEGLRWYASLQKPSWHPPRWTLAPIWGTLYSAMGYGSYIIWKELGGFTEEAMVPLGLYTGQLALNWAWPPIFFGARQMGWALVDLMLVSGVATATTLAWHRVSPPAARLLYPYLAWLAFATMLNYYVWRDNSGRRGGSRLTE
T1 sequence (P16257 whole entry, looked up): as above

Consider `CCOC(=O)[C@@H](Cc1ccc(N(CCCl)CCCl)cc1)NC(=O)CCCN1C(=O)CN=C(c2ccccc2)c2cc(Cl)ccc21`, for which the GST activity in the assay on Daoy [1] was 88.7 nM min-1 (mg of protein)-1; in the assay on D283 Med [4], 150.6 nM min-1 (mg of protein)-1; with Daoy [5] it was 84 nM min-1 (mg of protein)-1; in the assay with D283 Med [8], 417.3 nM min-1 (mg of protein)-1; in the assay with D341 cell line [9] it was 327.9 nM min-1 (mg of protein)-1; in the assay on D341 cell line [22], 212.6 nM min-1 (mg of protein)-1. The IC50 in the assay on D341 cell line [2] was 25 µM; at Translocator protein [3] it was 390 µM; in the assay with RG2, 34.3 µM; on Translocator protein [6], 289 µM; at Translocator protein [10] it was 327 µM; in the assay on D341 cell line [13], 32.8 µM. The IC50 in the assay on Daoy [14] is 40 µM; in the assay on C6 [15], 43.4 µM; in the assay with D283 Med [16], 25 µM; with D283 Med [18] it was 72.3 µM; in the assay on Daoy [19], 29.3 µM; in the assay on SF-188 it was 17.3 µM. The IC50 with C6 [23] amounted to 74.4 µM; in the assay with SF-126, 21 µM. Also, the GSH with D283 Med [7] came out at 18.4 µM/g; with Daoy [11], 10.8 µM/g; with D341 cell line [12] it was 17.5 µM/g; in the assay on Daoy [17], 11.4 µM/g; in the assay with D341 cell line [20], 33.2 µM/g; in the assay on D283 Med [21], 50.7 µM/g.

For the compound `O=C1CN=C(c2ccccc2)c2cc(Cl)ccc2N1` [NORDAZEPAM], the IC50 with D341 cell line [2] is over 200 µM; in the assay with RG2, over 200 µM; on Translocator protein [10], 520 µM; in the assay with D341 cell line [13] it was over 200 µM; in the assay on C6 [15], over 200 µM; in the assay on D283 Med [16], over 200 µM. Further, the IC50 in the assay on D283 Med [18] is over 200 µM; with Daoy [19], over 200 µM; with SF-188, over 100 µM; in the assay on SF-126 it was over 100 µM; in the assay with Daoy [24] it was over 200 µM.

Consider `N[C@@H](Cc1ccc(N(CCCl)CCCl)cc1)C(=O)O`, for which the IC50 worked out at 12.4 µM in the assay on D341 cell line [2]; 15.2 µM in the assay on RG2; 52.4 µM in the assay on D341 cell line [13]; 11 µM with C6 [15]; 6.8 µM in the assay with D283 Med [18]; 140 µM in the assay with Daoy [19]. The half-maximal inhibitory concentration (IC50) in the assay on SF-188 was 35.4 µM; with C6 [23], 74.9 µM; in the assay on SF-126, 103 µM.

Take `CN1C(=O)CN=C(c2ccc(Cl)cc2)c2cc(Cl)ccc21` [RO-54864]: the IC50 with RG2 is over 100 µM; with C6 [15] it was over 200 µM; with SF-188 it was 138 µM; in the assay on SF-126, over 100 µM. Besides, the Bmax (pM (mg of protein)-1) in assay [25] came to 0.29; in assay [26], 22; in assay [27], 33.
